Data set [1] concerns the target T1, Vascular endothelial growth factor receptor 3 (Homo sapiens, UniProt P35916). The experiment in a line: Inhibition of recombinant human N-terminal GST/His6-tagged VEGFR3 (N799 to R1298 residues) expressed in sf9 cells assessed as equivalents of test compound required to show 50% inhibition using Poly(Glu,Tyr) 4:1 as substrate after 60 mins in presence of [gamma33P]-ATP by scintillation counting method. In outline: (§1)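 Radiometric 33PanQinase assay using recombinant human kinases from Sf9 or E. coli, purified by affinity chromatography. ATP at the apparent Km, plus [γ-33P]-ATP. Compound tested at 1−10 000 nM, 1% DMSO. Incubated 60 min at 30 °C, stopped with 2% H3PO4, 33Pi incorporation counted by scintillation.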

For data set [2], the system named is Jurkat. The experiment in a line: Cell cycle arrest in human Jurkat cells assessed as accumulation at sub-G1 phase after 24 hrs by propidium iodide staining based FACS analysis. Type of data set: functional. In outline:
(§2)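 Cells (1 × 10^6) seeded, incubated overnight, then exposed 24 h at 37 °C and 5% CO2 to increasing concentrations of compound (100 nM axitinib as VEGFR-2 control). Fixed in cold 70% ethanol, stained with propidium iodide for 30 min. DNA content read by flow cytometry, 10,000 gated events per sample. Sub-G1 fraction taken as apoptosis. Three independent experiments.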

Data set [3] is described as follows: Selectivity index, ratio of IC50 for human PBMC to IC50 for human MIAPaCa2 cells. In kind it is toxicity. The following applies: PBMC versus MIAPaCa2 cells, read-out: Ratio IC50. In outline: (§3)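 Selectivity index calculated as MTT IC50 in PBMC divided by MTT IC50 in the cancer line. Both values come from the 24 h MTT viability assay.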
Data set [4] relates to MIA PaCa-2. The experiment in a line: Cell cycle arrest in human MIAPaCa2 cells assessed as accumulation at sub-G1 phase after 24 hrs by propidium iodide staining based FACS analysis. In kind it is functional. In a few lines: as §2
The target in data set [5] is T2, Vascular endothelial growth factor receptor 1 (Homo sapiens, UniProt P17948). The experiment in a line: Inhibition of recombinant human N-terminal GST-tagged VEGFR1 (K784 to I1338 residues) expressed in sf9 cells assessed as equivalents of test compound required to show 50% inhibition using Poly(Glu,Tyr) 4:1 as substrate after 60 mins in presence of [gamma33P]-ATP by scintillation counting method. In outline:
as §1

Data set [6] is described as follows: Selectivity index, ratio of IC50 for human PBMC to IC50 for human A549 cells. The following applies: PBMC versus A549 cells, read-out: Ratio IC50. In kind it is toxicity. In outline: as §3
The target of data set [7] is T2, Vascular endothelial growth factor receptor 1. The experiment in a line: Inhibition of recombinant human N-terminal GST-tagged VEGFR1 (K784 to I1338 residues) expressed in sf9 cells using Poly(Glu,Tyr) 4:1 as substrate after 60 mins in presence of [gamma33P]-ATP by scintillation counting method. In outline: as §1
The target of data set [8] is T3, Mast/stem cell growth factor receptor Kit (Homo sapiens, UniProt P10721). The experiment in a line: Inhibition of recombinant human N-terminal GST/His6-tagged c-KIT (T544 to V976 residues) expressed in sf9 cells assessed as equivalents of test compound required to show 50% inhibition using Poly(Glu,Tyr) 4:1 as substrate after 60 mins in presence of [gamma33P]-ATP by scintillation counting method. In a few lines:
as §1

The subject of data set [9] is ADR5000 cell line. Kind of data set: Cytotoxicity against human CEM/ADR5000 cells assessed as reduction in cell viability after 24 hrs by MTT assay. In kind it is functional, cell-based. The following applies: ADR5000, 24 h. In outline:
(§4)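 Cancer lines or PBMC from healthy human donors seeded in 96-well plates. Exposed to various compound concentrations for 24 h at 37 °C, 5% CO2. MTT solution (5 mg/mL) then added and incubated 2 h more. IC50 obtained by nonlinear regression. Mean ± SD of three independent experiments.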

A short description of data set [10]: Selectivity index, ratio of IC50 for human PBMC to IC50 for human Jurkat cells. The settings on record: PBMC versus Jurkat cells, read-out: Ratio IC50. Type of data set: toxicity. In a few lines: as §3
The target of data set [11] is T3, Mast/stem cell growth factor receptor Kit. Kind of data set: Inhibition of recombinant human N-terminal GST/His6-tagged c-KIT (T544 to V976 residues) expressed in sf9 cells using Poly(Glu,Tyr) 4:1 as substrate after 60 mins in presence of [gamma33P]-ATP by scintillation counting method. In outline:
as §1

Data set [12] addresses T1, Vascular endothelial growth factor receptor 3. Kind of data set: Inhibition of recombinant human N-terminal GST/His6-tagged VEGFR3 (N799 to R1298 residues) expressed in sf9 cells using Poly(Glu,Tyr) 4:1 as substrate after 60 mins in presence of [gamma33P]-ATP by scintillation counting method. In a few lines: as §1
Data set [13] concerns CCRF-CEM. The experiment in a line: Cell cycle arrest in human CCRF-CEM cells assessed as accumulation at sub-G1 phase after 24 hrs by propidium iodide staining based FACS analysis. Type of data set: functional. In a few lines:
as §2

Data set [14] deals with MIA PaCa-2. Kind of data set: Cytotoxicity against human MIAPaCa2 cells assessed as reduction in cell viability after 24 hrs by MTT assay. In kind it is functional, cell-based. The following applies: MIA PaCa-2, 24 h. In outline: as §4
The test system of data set [15] is CCRF-CEM. The experiment in a line: Cytotoxicity against human CCRF-CEM cells assessed as reduction in cell viability after 24 hrs by MTT assay. In kind it is functional, cell-based. In a few lines:
as §4

Data set [16] relates to A549. Kind of data set: Cell cycle arrest in human A549 cells assessed as accumulation at sub-G1 phase after 24 hrs by propidium iodide staining based FACS analysis. Type of data set: functional. In a few lines:
as §2

Another data set concerns PBMC. Kind of data set: Cytotoxicity against human PBMC assessed as reduction in cell viability after 24 hrs by MTT assay. In kind it is cell-based. In a few lines: as §4
Data set [17] relates to MIA PaCa-2. Kind of data set: Cell cycle arrest in human MIAPaCa2 cells assessed as accumulation at S phase at 1 nM after 24 hrs by propidium iodide staining based FACS analysis. Type of data set: functional. In a few lines: as §2
Data set [18] relates to A549. Kind of data set: Cytotoxicity against human A549 cells assessed as reduction in cell viability after 24 hrs by MTT assay. Type of data set: functional, cell-based. The following applies: A549, 24 h. In outline:
as §4

Data set [19] concerns the target T4, Vascular endothelial growth factor receptor 2 (Homo sapiens, UniProt P35968). The experiment in a line: Inhibition of recombinant human N-terminal GST-tagged VEGFR2 (D807 to V1356 residues) expressed in sf9 cells assessed as equivalents of test compound required to show 50% inhibition using Poly(Glu,Tyr) 4:1 as substrate after 60 mins in presence of [gamma33P]-ATP by scintillation counting method. In outline:
as §1

In data set [20] the target is T5, Tyrosine-protein kinase ABL2 (Homo sapiens, UniProt P42684). The experiment in a line: Inhibition of recombinant human N-terminal GST/His6-tagged ABL2 (M1 to P650 residues) expressed in sf9 cells assessed as equivalents of test compound required to show 50% inhibition using Poly(Glu,Tyr) 4:1 as substrate after 60 mins in presence of [gamma33P]-ATP by scintillation counting method. In outline: as §1
T5 sequence (P42684 whole entry, the tested form may be a part): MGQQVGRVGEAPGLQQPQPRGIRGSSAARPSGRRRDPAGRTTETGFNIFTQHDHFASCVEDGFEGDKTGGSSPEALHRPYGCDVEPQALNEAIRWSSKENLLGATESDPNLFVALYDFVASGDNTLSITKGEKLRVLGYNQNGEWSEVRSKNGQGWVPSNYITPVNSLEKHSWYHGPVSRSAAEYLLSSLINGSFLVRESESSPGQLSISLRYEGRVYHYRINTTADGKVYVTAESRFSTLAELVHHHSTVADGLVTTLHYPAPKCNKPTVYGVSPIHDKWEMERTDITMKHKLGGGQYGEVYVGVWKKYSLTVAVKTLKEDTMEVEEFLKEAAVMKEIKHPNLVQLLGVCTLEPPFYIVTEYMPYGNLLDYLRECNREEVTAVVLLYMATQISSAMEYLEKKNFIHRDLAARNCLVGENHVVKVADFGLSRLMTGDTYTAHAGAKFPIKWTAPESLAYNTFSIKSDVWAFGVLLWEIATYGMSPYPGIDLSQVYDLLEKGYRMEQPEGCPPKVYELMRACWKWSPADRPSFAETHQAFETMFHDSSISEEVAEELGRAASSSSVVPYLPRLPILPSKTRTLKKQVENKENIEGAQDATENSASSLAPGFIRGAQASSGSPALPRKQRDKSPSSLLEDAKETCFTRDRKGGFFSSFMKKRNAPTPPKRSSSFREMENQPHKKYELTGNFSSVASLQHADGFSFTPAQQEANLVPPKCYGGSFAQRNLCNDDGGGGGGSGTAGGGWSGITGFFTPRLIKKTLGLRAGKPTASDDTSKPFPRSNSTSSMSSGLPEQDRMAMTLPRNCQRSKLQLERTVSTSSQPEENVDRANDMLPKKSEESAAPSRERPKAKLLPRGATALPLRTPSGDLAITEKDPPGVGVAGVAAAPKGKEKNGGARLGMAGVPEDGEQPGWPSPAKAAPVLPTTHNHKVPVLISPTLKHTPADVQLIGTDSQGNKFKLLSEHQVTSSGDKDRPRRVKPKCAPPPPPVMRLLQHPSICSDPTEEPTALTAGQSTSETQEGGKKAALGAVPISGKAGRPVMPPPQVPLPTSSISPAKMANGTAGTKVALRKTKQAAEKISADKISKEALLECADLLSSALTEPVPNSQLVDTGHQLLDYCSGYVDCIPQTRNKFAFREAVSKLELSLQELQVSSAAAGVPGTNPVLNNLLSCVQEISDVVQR

Data set [21] has as its target T4, Vascular endothelial growth factor receptor 2. The experiment in a line: Inhibition of recombinant human N-terminal GST-tagged VEGFR2 (D807 to V1356 residues) expressed in sf9 cells using Poly(Glu,Tyr) 4:1 as substrate after 60 mins in presence of [gamma33P]-ATP by scintillation counting method. In outline: as §1
Data set [22] deals with Jurkat. The experiment in a line: Cytotoxicity against human Jurkat cells assessed as reduction in cell viability after 24 hrs by MTT assay. In kind it is functional, cell-based. In a few lines:
as §4

The test system of data set [23] is ADR5000 cell line. Kind of data set: Cell cycle arrest in human CEM/ADR5000 cells assessed as accumulation at sub-G1 phase after 24 hrs by propidium iodide staining based FACS analysis. In kind it is functional. In a few lines: as §2
A short description of data set [24]: Selectivity index, ratio of IC50 for human PBMC to IC50 for human CEM/ADR5000 cells. Type of data set: toxicity. The following applies: PBMC versus CEM/ADR5000 cells, read-out: Ratio IC50. In outline: as §3
Data set [25] in a line: Selectivity index, ratio of IC50 for human PBMC to IC50 for human CCRF-CEM cells. Type of data set: toxicity. The following applies: PBMC versus CCRF-CEM cells, read-out: Ratio IC50. In a few lines: as §3
Data set [26] has as its target T5, Tyrosine-protein kinase ABL2. Kind of data set: Inhibition of recombinant human N-terminal GST/His6-tagged ABL2 (M1 to P650 residues) expressed in sf9 cells using Poly(Glu,Tyr) 4:1 as substrate after 60 mins in presence of [gamma33P]-ATP by scintillation counting method. In outline: as §1
Data set [27] relates to ADR5000 cell line. The experiment in a line: Cell cycle arrest in human CEM/ADR5000 cells at 100 nM after 24 hrs by propidium iodide staining based FACS analysis. Type of data set: functional. In outline:
(§5)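 Cells (1 × 10^6) seeded in 12-well plates and held overnight, then exposed to increasing concentrations of test compound or 100 nM axitinib (VEGFR-2 inhibition control) for 24 h at 37 °C, 5% CO2. Fixed in cold 70% ethanol, stained with propidium iodide for 30 min, DNA content read by flow cytometry on 10,000 gated events; three independent experiments, means ± SD.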

Data set [28] concerns CCRF-CEM. Kind of data set: Cell cycle arrest in human CCRF-CEM cells at 100 nM after 24 hrs by propidium iodide staining based FACS analysis. In kind it is functional. In a few lines: as §5
Data set [29] relates to MIA PaCa-2. Kind of data set: Cell cycle arrest in human MIAPaCa2 cells at 100 nM after 24 hrs by propidium iodide staining based FACS analysis. In kind it is functional. In a few lines:
as §5

The subject of data set [30] is Jurkat. The experiment in a line: Cell cycle arrest in human Jurkat cells at 100 nM after 24 hrs by propidium iodide staining based FACS analysis. Type of data set: functional. In outline:
as §5

The test system of data set [31] is A549. The experiment in a line: Cell cycle arrest in human A549 cells at 100 nM after 24 hrs by propidium iodide staining based FACS analysis. Type of data set: functional. In a few lines: as §5
Data set [32] relates to MIA PaCa-2. The experiment in a line: Cell cycle arrest in human MIAPaCa2 cells at 1 to 1000 nM after 24 hrs by propidium iodide staining based FACS analysis. In kind it is functional. In outline: as §2
A short description of data set [33]: Cytotoxicity against human PBMC assessed as cell viability at 80 uM after 24 hrs by MTT assay relative to control. In kind it is cell-based. The following applies: read-out: Activity. In outline: as §4

The values below come from ChEMBL document CHEMBL4371099, “Bifunctional Duocarmycin Analogues as Inhibitors of Protein Tyrosine Kinases” (J Nat Prod, 2019).

The structures appear in SMILES notation. pIC50: −log10 of the molar value. Active and inactive are the calls of the source. The calls are words filed in the database; no cut-off is given here. Where only a bound is given, the exact number is not on record here.

T3 sequence (P10721 whole entry, the tested form may be a part): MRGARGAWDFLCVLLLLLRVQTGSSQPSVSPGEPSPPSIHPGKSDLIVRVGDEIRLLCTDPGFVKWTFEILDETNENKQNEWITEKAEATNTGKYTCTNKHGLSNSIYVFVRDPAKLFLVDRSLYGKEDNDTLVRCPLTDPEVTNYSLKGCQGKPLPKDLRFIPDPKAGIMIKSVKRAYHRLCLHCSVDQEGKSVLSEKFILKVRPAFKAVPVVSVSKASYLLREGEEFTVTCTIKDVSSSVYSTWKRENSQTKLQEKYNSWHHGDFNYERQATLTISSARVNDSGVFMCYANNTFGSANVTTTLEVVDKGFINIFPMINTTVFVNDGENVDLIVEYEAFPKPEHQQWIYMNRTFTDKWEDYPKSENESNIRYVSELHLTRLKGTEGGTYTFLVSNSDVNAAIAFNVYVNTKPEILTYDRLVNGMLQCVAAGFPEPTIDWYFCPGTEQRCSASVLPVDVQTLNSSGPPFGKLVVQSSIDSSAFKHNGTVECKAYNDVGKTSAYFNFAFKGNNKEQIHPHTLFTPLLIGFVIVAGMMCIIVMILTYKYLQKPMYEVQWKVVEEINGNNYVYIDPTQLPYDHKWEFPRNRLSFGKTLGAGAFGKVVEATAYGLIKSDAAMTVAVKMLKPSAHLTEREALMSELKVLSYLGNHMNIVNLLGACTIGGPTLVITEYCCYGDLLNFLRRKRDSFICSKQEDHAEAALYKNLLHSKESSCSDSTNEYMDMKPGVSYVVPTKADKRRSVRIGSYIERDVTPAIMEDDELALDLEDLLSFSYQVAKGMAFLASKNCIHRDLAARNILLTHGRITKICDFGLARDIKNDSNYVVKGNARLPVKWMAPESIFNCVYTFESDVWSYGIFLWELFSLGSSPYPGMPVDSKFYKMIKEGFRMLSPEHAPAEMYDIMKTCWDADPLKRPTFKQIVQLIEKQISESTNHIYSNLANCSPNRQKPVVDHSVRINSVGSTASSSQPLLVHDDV
T2 sequence (P17948 whole entry, the tested form may be a part): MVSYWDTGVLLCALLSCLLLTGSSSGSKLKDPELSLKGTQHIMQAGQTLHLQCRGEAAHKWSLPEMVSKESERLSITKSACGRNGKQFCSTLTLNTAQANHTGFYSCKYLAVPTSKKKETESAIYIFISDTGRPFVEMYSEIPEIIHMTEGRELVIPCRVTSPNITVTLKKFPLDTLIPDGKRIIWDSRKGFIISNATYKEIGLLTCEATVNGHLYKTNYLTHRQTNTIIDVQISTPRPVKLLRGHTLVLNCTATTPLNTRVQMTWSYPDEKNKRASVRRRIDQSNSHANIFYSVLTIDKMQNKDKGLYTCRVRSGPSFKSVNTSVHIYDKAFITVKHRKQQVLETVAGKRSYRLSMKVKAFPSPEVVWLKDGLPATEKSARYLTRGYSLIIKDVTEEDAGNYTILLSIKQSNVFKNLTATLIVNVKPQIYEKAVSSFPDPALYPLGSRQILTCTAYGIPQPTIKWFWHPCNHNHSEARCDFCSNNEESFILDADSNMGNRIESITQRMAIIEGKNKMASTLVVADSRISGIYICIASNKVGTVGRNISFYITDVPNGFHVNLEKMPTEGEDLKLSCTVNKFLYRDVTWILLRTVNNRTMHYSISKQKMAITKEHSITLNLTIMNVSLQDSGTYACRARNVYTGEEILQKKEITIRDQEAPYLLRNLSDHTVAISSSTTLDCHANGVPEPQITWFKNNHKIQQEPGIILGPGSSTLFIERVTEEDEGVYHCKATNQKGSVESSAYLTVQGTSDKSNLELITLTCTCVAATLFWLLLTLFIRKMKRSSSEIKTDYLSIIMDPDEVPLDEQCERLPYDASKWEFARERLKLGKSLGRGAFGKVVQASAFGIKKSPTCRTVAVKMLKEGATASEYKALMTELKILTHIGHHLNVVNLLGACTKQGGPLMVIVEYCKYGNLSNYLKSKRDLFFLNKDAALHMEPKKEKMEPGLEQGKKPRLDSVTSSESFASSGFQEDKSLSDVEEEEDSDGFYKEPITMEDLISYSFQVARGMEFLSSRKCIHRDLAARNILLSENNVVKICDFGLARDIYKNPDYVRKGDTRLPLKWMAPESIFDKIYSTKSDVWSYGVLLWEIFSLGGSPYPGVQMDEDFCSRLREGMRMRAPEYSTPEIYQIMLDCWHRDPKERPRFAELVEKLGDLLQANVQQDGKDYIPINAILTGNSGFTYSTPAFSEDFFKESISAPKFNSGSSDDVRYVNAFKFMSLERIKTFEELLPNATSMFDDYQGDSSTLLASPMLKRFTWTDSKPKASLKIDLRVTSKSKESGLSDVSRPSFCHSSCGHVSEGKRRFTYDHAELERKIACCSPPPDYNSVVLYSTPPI
T1 sequence (P35916 whole entry, the tested form may be a part): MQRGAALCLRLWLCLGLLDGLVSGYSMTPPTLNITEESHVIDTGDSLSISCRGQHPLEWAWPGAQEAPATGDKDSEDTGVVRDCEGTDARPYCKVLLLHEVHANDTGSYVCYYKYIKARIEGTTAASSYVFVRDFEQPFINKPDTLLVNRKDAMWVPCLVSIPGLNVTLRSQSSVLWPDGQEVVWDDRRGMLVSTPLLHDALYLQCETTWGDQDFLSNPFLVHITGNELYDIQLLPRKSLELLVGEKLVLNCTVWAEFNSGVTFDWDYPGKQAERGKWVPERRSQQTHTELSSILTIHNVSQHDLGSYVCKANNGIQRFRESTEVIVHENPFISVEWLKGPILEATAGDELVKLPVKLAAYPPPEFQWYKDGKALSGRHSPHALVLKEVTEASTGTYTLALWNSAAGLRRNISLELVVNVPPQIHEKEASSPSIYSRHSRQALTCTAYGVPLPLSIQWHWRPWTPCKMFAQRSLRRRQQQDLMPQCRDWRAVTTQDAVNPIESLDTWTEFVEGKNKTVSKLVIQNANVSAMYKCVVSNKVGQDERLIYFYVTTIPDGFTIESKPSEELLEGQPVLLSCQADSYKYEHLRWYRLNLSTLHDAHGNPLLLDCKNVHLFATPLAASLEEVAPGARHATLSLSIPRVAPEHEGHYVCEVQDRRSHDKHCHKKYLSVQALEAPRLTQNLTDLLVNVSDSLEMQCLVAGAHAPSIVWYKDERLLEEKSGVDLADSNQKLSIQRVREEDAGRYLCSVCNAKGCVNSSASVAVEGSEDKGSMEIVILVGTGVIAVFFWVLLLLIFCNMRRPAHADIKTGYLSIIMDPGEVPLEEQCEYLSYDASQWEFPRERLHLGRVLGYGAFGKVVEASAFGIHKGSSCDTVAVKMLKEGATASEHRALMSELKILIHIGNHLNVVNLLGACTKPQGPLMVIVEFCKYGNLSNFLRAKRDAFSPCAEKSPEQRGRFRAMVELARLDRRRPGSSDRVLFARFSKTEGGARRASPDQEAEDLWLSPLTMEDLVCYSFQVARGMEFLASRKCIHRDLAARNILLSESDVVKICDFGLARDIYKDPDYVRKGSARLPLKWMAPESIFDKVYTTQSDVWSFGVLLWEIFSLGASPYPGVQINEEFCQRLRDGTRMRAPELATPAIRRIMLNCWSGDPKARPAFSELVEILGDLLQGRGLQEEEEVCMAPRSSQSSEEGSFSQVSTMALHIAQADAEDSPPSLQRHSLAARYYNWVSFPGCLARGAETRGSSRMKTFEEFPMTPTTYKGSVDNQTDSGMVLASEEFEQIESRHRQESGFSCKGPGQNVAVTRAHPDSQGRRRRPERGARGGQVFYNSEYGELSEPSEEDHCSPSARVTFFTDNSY

As for `O=C(CCCC(=O)N1C[C@@H](CCl)c2c1cc(O)c1ccccc21)N1C[C@@H](CCl)c2c1cc(O)c1ccccc21`, the Activity in data set [1] is 894 equiv; with Jurkat [2], “Dose-dependent effect”; in the data set with MIA PaCa-2 [4] it was “Dose-dependent effect”; in data set [5], 283 equiv; in data set [8], 233 equiv; in the data set on CCRF-CEM [13] it was “Dose-dependent effect”. Besides, the Activity entry was “Dose-dependent effect” with A549 [16], 230 equiv in [19], 457 equiv in data set [20] and “Dose-dependent effect” with ADR5000 cell line [23]. Moreover, the selectivity ratio in [3] turned out to be 142; in data set [6], 741; in [10] it was 1430; in data set [24], 290; in [25] it was 2220. In addition, the pIC50 in [7] was 5.89; with ADR5000 cell line [9], 8.16; in [11], 5.52; in data set [12], 5.38; with MIA PaCa-2 [14] it was 7.85; in the data set with CCRF-CEM [15], 9.05. The pIC50 is 5.70 in the data set with PBMC; 8.57 in the data set on A549 [18]; 6.28 in data set [21]; 8.85 with Jurkat [22]; 6.16 in [26]. Moreover, the inhibition entry in [7], in data set [11], in data set [12], in [21] and in [26] was “Dose-dependent effect” throughout. Also, the outcome in the data set on MIA PaCa-2 [17] was Active.

For `CNC(=O)c1ccccc1Sc1ccc2c(/C=C/c3ccccn3)n[nH]c2c1`, the result with ADR5000 cell line [27], with CCRF-CEM [28], in the data set on MIA PaCa-2 [29], with Jurkat [30] and in the data set with A549 [31] was Active.

In the case of `C[C@@H]1CN(C(=O)CCCC(=O)N2C[C@@H](C)c3c2cc(O)c2ccccc32)c2cc(O)c3ccccc3c21`, in the data set on MIA PaCa-2 [32], the result was inactive. Besides, the Activity turned out to be 511 equiv in data set [5], 643 equiv in data set [8], 143 equiv in data set [19] and 360 equiv in [20]. Moreover, the selectivity ratio in data set [6] is above 120; in data set [10], above 121; in data set [25], above 439. Also, the pIC50 in data set [7] was 5.68; with ADR5000 cell line [9] it was below 5.00; in data set [11] it was 5.08; in data set [12], below 5.00; in the data set with MIA PaCa-2 [14], below 5.00; with CCRF-CEM [15] it was 6.74. Also, the negative-log IC50 (pIC50) in the data set with PBMC is below 4.10; in the data set on A549 [18], 6.18; in [21], 6.48; in the data set with Jurkat [22], 6.18; in data set [26], 6.27. For the same molecule, in [33], the viability at 24 h, 80 µM was 80%.
